# miR122 inh: miR-122 Renilla sensor signal increase in Huh7, primary screen, miR-122 inhibitor project, cell-based, single point, plate reader. actives 0.3% (n = 340,000). activation (reporter increase), % at 12.5 µM. Huh7 miR-122 Renilla luciferase sensor, 48 h; neutral wells = 0, positive control = 100;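 active means mean replicate activation score at least 90 and every replicate individually at or above 90; inconclusive means only one of the two criteria met; inactive means neither criterion met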;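 further: higher luciferase means less miR-122 activity so hits act as miR-122 inhibitors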
# HIV Env fusion: inhibitors of HIV-1 Env-driven cell-cell fusion, primary screen, HeLa-JRFL effector, CEM21 target cells, luciferase | inhibition, % at 12.3 µM | actives 1.1% (n = 360,000);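 active means mean replicate inhibition score of at least 50 and every replicate individually at or above 50; inconclusive means only one of the two criteria met; inactive means mean below 50 and not all replicates reaching 50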
# Vif inh: HIV Vif self-association inhibitors, primary screen, imaging, HEK293T, single point; HEK293T cells, Vif self-association by quenched fluorescence, 24 h; inhibition, % at 7.49 µM; actives 0.35% (n = 340,000); AID 602346, 2012; in the data active means inhibition above about 50%, passing the limit was not always enough; inconclusive means no clear call, values can overlap the other calls; inactive means below about 31%
# rRNA inh HTS: reduced GFP signal of wild-type E. coli, primary screen, bacterial rRNA inhibitor project, GFP/RFP fluorescence, OD600, single point; E. coli WT GFP vs humanized-ribosome RFP mutants, 24 h; stronger effect = lower value; DMSO median 0, no signal -100; GFP signal change (wild-type ribosome), % (test concentration not listed); actives 1.6% (n = 350,000);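 active means significant combined selectivity score with lowered wild-type GFP, culture density cut under 30%, mutant RFP and density less affected; inactive means any of these conditions unmet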
# FN deposition inh: inhibitors of fibronectin matrix deposition, primary screen, AH1F cells, Alexa488-fibronectin fluorescence, plate reader | inhibition, % at 12.6 µM | AH1F fibroblasts, overnight | actives 0.086% (n = 350,000) | AID 743247, 2014;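 active means mean inhibition across replicates of 30% or more, regardless of how many single replicates reach that level; inconclusive means mean under 30% yet at least half of replicates reach 30%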
#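 Schedule: 1 h cell adhesion before compound, then overnight fibronectin incubation; test system: AH1F fibroblast monolayer depositing Alexa488-labelled fibronectin into matrix; quantity: 10000 AH1F cells per well; probe or stimulus: fluorescent fibronectin at 24 nM final; signal: fluorescence, ex 485 nm, em 525 nm; evaluation: percent inhibition as loss of matrix-bound fibronectin fluorescence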
# S100A4 inh HTS: inhibitors of S100A4-myosin IIA peptide binding, primary screen, biochemical, fluorescence polarization, TAMRA-MyoIIA peptide | Protein S100-A4 (Homo sapiens), P26447 | inhibition, % at 10.7 µM | actives 0.14% (n = 360,000);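 active means mean inhibition of at least 70% across replicates, with every replicate also reaching that level; inconclusive means mean inhibition reaches 70% but some replicates fall short; inactive means mean inhibition below 70%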
# Target sequence (P26447 whole entry, looked up): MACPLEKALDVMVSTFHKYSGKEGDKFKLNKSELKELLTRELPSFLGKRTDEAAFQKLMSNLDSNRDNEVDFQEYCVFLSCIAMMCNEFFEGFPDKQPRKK
#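 incubation = readout 5 min after mixing, signal stable up to 60 min | system = S100A4 monomer protein | buffer or medium = HEPES pH 7.2 with CaCl2, KCl, NaCl, DTT, Triton | benchmarks = neutral control DMSO, positive control TFP | also added = fluorescent myosin IIA peptide, 5 nM | compound dosing = one concentration per compound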
# HepG2 cytotox: cytotoxicity in HepG2 cells, dose response, cytotoxicity control, cell-based, CellTiter-Glo luminescence, cherry-pick, set 4. shares compounds with rRNA inh HTS. 30 tested, under 10 active. activity change, negative = cytotoxicity, unspecified at 26 µM. AID 743480, 2014. HepG2 viability, ATP luminescence, 72 h;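 active means compounds whose fitted half-maximal signal-loss concentration is at most twice their highest valid dose; inconclusive means flat curve with 30 to 70% signal loss, or poor fit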
# AID977621: growth inhibition of wild-type GFP E. coli, dose response, H69 mutant RFP, cherry-pick; shares compounds with rRNA inh HTS; activity change, negative = inhibition at 50 µM; E. coli wild-type GFP strain growth, fluorescence, 24 h; 1,900 tested, under 10 active;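 active means Wild-type ribosome reporter drop at least double the humanized mutant ribosome reporter drop, growth loss under a set limit; inconclusive means no clear call, values can overlap the other calls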;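 further: wild-type GFP and H69 mutant RFP strains grown together 50/50 in each well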
# AID977628: E. coli growth inhibition, wild-type GFP versus h24 humanized RFP strain, dose response, h24 mutant RFP vs wild-type GFP, cherry-pick. shares compounds with rRNA inh HTS. E. coli WT GFP strain growth, fluorescence, 24 h. activity change, negative = inhibition at 50 µM. 1,900 tested, under 10 active. AID 977628, 2014;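 active means compound lowering the normal-ribosome reporter at least twice as much as the humanized-ribosome reporter, growth loss under a set limit; inconclusive means no clear call, values can overlap the other calls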;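 further: wild-type GFP and h24 humanized RFP strains co-cultured 1 to 1 per well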
# A number is an active result; i = inactive; ? = inconclusive; nt = no result shown. A selection: hits, their analogues and other compounds. The true share with any hit is near 2.6%.
SMILES,miR122 inh,HIV Env fusion,Vif inh,rRNA inh HTS,FN deposition inh,S100A4 inh HTS,AID977621,AID977628,others
COc1ccc(CN2CCNC(=O)C2CC(=O)NC2CCCC2)c(C)c1C (stereo not given),i,i,i,i,i,i,nt,nt,
Cc1cccc(Nc2nc(N)c([N+](=O)[O-])c(NCc3ccco3)n2)c1,i,nt,i,i,i,i,nt,nt,
C[C@@H]1CN([C@H](C)CO)C(=O)CCCn2nncc2CO[C@@H]1CN(C)C(=O)Nc1ccc(C(F)(F)F)cc1,i,nt,nt,-17.7,i,i,i,?,
CCn1nc(C)c(Br)c1-c1nc(CS(=O)(=O)c2ccsc2)no1,i,i,56.0,-34.2,i,i,i,?,
COC(=O)[C@]1(Sc2ccc(C)cc2)CC(=O)N[C@@H]1c1ccccc1,nt,i,nt,-21.1,i,i,i,?,
C[C@H](CO)N1C[C@H](C)[C@@H](CN(C)S(=O)(=O)c2cn(C)cn2)Oc2ccc(NC(=O)CCN3CCOCC3)cc2C1=O,i,nt,nt,i,i,i,nt,nt,
O=C(Nc1ccc(S(=O)(=O)NC2=NCCCCC2)cc1)c1ccc([N+](=O)[O-])s1,i,i,i,-20.4,i,i,?,i,
CCC(CO)Oc1cc(NC(=O)c2ccccc2F)c2ncn(C(C)C)c2c1 (stereo not given),i,i,i,-20,i,i,nt,?,
O=C(C[C@@H]1CC[C@@H]2[C@H](COC[C@H](O)CN2C(=O)Nc2ccc(Cl)cc2)O1)N1CCCCC1,i,nt,nt,-21.9,i,i,nt,?,
CCOC(=O)c1[nH]c(C)c(C(=O)OC)c1C,nt,i,i,i,i,i,nt,nt,
Cc1noc(C)c1NC(=O)Nc1ccc2c(c1)C(=O)N([C@@H](C)CO)C[C@@H](C)[C@H](CN(C)C(=O)Nc1ccc3c(c1)OCO3)OCCCC[C@H](C)O2,i,i,nt,i,i,i,i,?,
Cc1ccc(NC(=O)c2ccccc2F)c(NC(=O)c2ccccc2F)c1,i,i,i,-20.4,i,i,i,i,
O=C(O)CC1(CC(=O)Nc2ccc3sccc3c2)CCCCC1,i,i,i,-25.6,i,i,i,i,
CO[C@H]1CN(C)C(=O)c2ccc(NC(=O)C3CCOCC3)cc2OC[C@H](C)N(CC2CC2)C[C@H]1C,nt,nt,nt,i,i,i,nt,nt,
O=C(C[C@@H]1C=C[C@H](NC(=O)c2cccnc2)[C@@H](CO)O1)NCc1ccc(Cl)c(Cl)c1,i,i,nt,i,i,i,nt,nt,
Clc1cccc(Cl)c1CN1CCN(c2ncccn2)CC1,i,i,i,i,i,i,nt,nt,
O=c1[nH]c2cc([N+](=O)[O-])ccc2c2ccccc12,nt,i,i,-12.6,i,i,i,?,
COc1ccc(-c2ccc3ccccc3n2)cc1OC,nt,i,i,-34.2,i,i,nt,?,
O=C(COc1cccc2c1CCN(Cc1ccccc1F)C2=O)N1CCCCC1,nt,i,i,-39.0,i,i,nt,?,
CCCCc1n(CC(=O)c2ccc(Cl)cc2)c2ccccc2[n+]1C,i,i,i,-19,i,i,nt,i,
C[C@H](CO)N1C[C@H](C)[C@H](CN(C)Cc2ccc(C(F)(F)F)cc2)OCCCC[C@H](C)Oc2ccc(NC(=O)c3ccccc3)cc2C1=O,i,i,nt,i,nt,i,nt,nt,
Cc1noc(C)c1S(=O)(=O)N(C)C[C@@H]1Oc2ccc(NS(C)(=O)=O)cc2C(=O)N([C@@H](C)CO)C[C@@H]1C,i,nt,nt,i,nt,i,nt,nt,
O=C(NCc1ccccc1)c1ccc(-c2ccccc2F)o1,nt,nt,i,-38,nt,i,i,?,
CCC(=O)N(C)C[C@@H]1Oc2ncc(-c3ccc(C)cc3)cc2C(=O)N([C@@H](C)CO)C[C@H]1C,i,i,nt,i,i,i,nt,nt,
CCCNC(=O)C[C@@H]1CC[C@H]2[C@H](COc3ccc(NC(=O)Nc4c(C)noc4C)cc3C(=O)N2C)O1,i,nt,nt,i,i,i,nt,nt,
SMILES,miR122 inh,HIV Env fusion,Vif inh,rRNA inh HTS,FN deposition inh,S100A4 inh HTS,AID977621,AID977628,others
C[C@@H]1CN([C@@H](C)CO)C(=O)c2cc(NC(=O)C3CC3)ccc2O[C@H]1CN(C)C(=O)Nc1ccc(C(F)(F)F)cc1,i,nt,nt,-28.9,nt,i,i,i,
COc1ccc(C2CC(=O)CCN2S(=O)(=O)c2ccc(C)cc2)cc1 (stereo not given),i,i,i,-21.8,i,i,i,?,
NC(=O)c1ccsc1NC(=O)COC(=O)Cc1ccc(F)cc1,i,i,i,-20,i,i,?,i,
C#CC(C)(C)NC(=O)c1ccc(-c2ccccc2F)cc1,nt,i,i,-23.1,i,i,i,i,
C[C@@H]1CN([C@H](C)CO)C(=O)c2cc(C#CC3(O)CCCC3)cnc2O[C@@H]1CN(C)Cc1ccccn1,i,nt,nt,i,nt,i,nt,nt,
C[C@H]1CN([C@@H](C)CO)C(=O)c2cccc(NS(C)(=O)=O)c2O[C@@H]1CN(C)CC1CCCCC1,i,i,nt,i,nt,i,nt,nt,
Cc1ccc(-c2cnc3c(c2)C(=O)N([C@H](C)CO)C[C@@H](C)[C@H](CN(C)C(=O)Cc2ccccc2)O3)cc1,i,i,nt,i,nt,i,nt,nt,
COc1ccc2c3c(n(C)c2c1)[C@H](CO)N(C(=O)Nc1ccc(F)cc1)CC31CN(Cc2cccc(F)c2)C1,nt,nt,nt,i,nt,nt,nt,nt,
COC(=O)c1c(NC(=O)CCC(=O)O)sc(Cc2ccccc2)c1C,i,i,i,-37.8,i,i,nt,nt,HepG2 cytotox=i
Cc1noc(C)c1NC(=O)Nc1ccc2c(c1)C(=O)N([C@@H](C)CO)C[C@@H](C)[C@@H](CN(C)C(=O)Nc1ccc3c(c1)OCO3)OCCCC[C@@H](C)O2,i,i,nt,i,i,i,i,?,
CCCOC(=O)c1ccc(NC(=O)c2nc3nc(C)cc(C)n3n2)cc1,i,i,i,-23.4,i,i,i,i,
COc1ccc(-c2nc3ccccc3nc2-c2ccccc2)cc1,i,i,i,i,nt,i,nt,nt,
O=C(Nc1cccc(Cl)c1)Nc1cccc(C(=O)O)c1,i,i,i,i,i,i,nt,nt,
CNC[C@H]1Oc2c(NS(=O)(=O)c3ccc(C)cc3)cccc2C(=O)N([C@H](C)CO)C[C@H]1C,i,nt,nt,i,nt,i,nt,nt,

# Screening data (PubChem BioAssay)
